Measurements taken from paper PMC3501882 (Diabetes, 2012).
Residues, ends and D or L forms follow the SMILES beside them.

Legend:
BDC-2.5 T-cell clone = assay: IFN-γ response of T-cell clone to antigen; type: cell-based, NOD mouse; settings: for IFN-γ response of BDC-2.5 to peptide (in words): increasing peptide concentrations, before and after TGase treatment, Fig. 1B, 1C
PD-12.4.4 T-cell clone = assay: IFN-γ response of insulin-reactive T-cell clone to antigen; type: cell-based, NOD mouse; settings: for IFN-γ response of PD-12.4.4 to peptide (in words): increasing peptide concentrations, Fig. 1A, 1D
[1] = type: physicochemical; settings: poorly soluble peptides were used as suspensions in assays
[2] = system: CD4 T cells from BDC-2.5 TCR-Tg mice; assay: T-cell proliferation assay; type: cell-based, mouse; settings: for Proliferative response of BDC-2.5 TCR-Tg CD4 T cells (in words): Fig. 2A, WE14 at 200 μg/mL (120 μmol/L)
Outline: (§1)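 Spleen cells from TCR-transgenic NOD mice (2–5 months old) labeled with 2.5 μmol/L CFSE. Cultured at 1 × 10^6/well with peptide antigen, medium, or anti-CD3ε 0.1 μg/mL for 4 days. Cells stained for CD4 and analysed by flow cytometry, gated on CD4/lymphocyte events. Read-out: percentage of divided cells, mean and SD per mouse over two independent experiments.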

[3] = system: CD4 T cells from BDC-6.9 TCR-Tg mice; assay: T-cell proliferation assay; type: cell-based, mouse; settings: Fig. 2A; negative control T cells
Outline: as §1

[4] = system: guinea pig transglutaminase; settings: increasing putrescine 0.06–15.6 mmol/L in the reaction mixture; gel lanes 2–10

Solubility in water (in words) [1] | Compound | IFN-γ response of BDC-2.5 to peptide (in words) (BDC-2.5 T-cell clone) | IFN-γ response of PD-12.4.4 to peptide (in words) (PD-12.4.4 T-cell clone) | Proliferative response of BDC-2.5 TCR-Tg CD4 T cells (in words) [2] | other results
only poorly soluble in water | FVKQHLCGSHLVEALYLVCGERGFFYTPMS [insulin B-chain] | remain inactive | responded |  | Effect of TGase treatment on PD-12.4.4 response (PD-12.4.4 T-cell clone; Fig. 1D): not increased significantly
 | EKAHRPIWARMDAKK |  |  | responded | 
 | KCNTATCATQRLANFLVRSS [KS20] | remain inactive | did not respond | no proliferative response | Effect of TGase treatment of the peptide on T-cell proliferation ([2]; any peptide concentration tested, data not shown): did not alter the T-cell proliferation responses; Proliferative response of BDC-6.9 TCR-Tg CD4 T cells (in words) [3]: no proliferative response
only poorly soluble in water | DTKVMKCVLEVISD [ChgA29–42] | not antigenic | not antigenic at higher or lower peptide concentrations | no proliferative response | Effect of TGase treatment on antigenicity of the peptide (BDC-2.5 T-cell clone; BDC-2.5 (for WE14 also BDC-10.1 and BDC-9.46), IFN-γ ELISA): did not lead to an increase of antigenicity; IFN-γ response of PD-12.4.4 to peptide at 66 μg/mL (PD-12.4.4 T-cell clone; 66 μg/mL (42 μmol/L), in the absence of TGase): very small PD-12.4.4 response; Proliferative response of BDC-6.9 TCR-Tg CD4 T cells (in words) [3]: no proliferative response
 | NCCCCN [putrescine] |  |  |  | Effect of putrescine on antigenicity of β-Mem positive control antigen (BDC-2.5 T-cell clone; data not shown): did not affect the antigenicity; Effect of inhibitor in TGase reaction on BDC-2.5 response to converted peptide (BDC-2.5 T-cell clone; increasing putrescine 0.06–15.6 mmol/L, Fig. 6A top, lanes 2–10): diminished T-cell responses; Effect of inhibitor on TGase-catalysed WE14 oligomerization [4]: decreasing peptide oligomerization
solubilized directly in sterile water | WSRMDELAKELTAE [WE14-Q6E] | no better than unmodified WE14 |  |  | 

Compound | Solubility in water (in words) [1] | IFN-γ response of BDC-2.5 to peptide (in words) (BDC-2.5 T-cell clone) | IFN-γ response of PD-12.4.4 to peptide (in words) (PD-12.4.4 T-cell clone) | Proliferative response of BDC-2.5 TCR-Tg CD4 T cells (in words) [2] | other results
CSCC[C@H](NC(=O)[C@H](CCCNC(=N)N)NC(=O)[C@H](CO)NC(=O)[C@@H](N)Cc1c[nH]c2ccccc12)C(=O)N[C@@H](CC(=O)O)C(=O)N[C@@H](CCC(N)=O)C(=O)N[C@@H](CC(C)C)C(=O)N[C@@H](C)C(=O)N[C@@H](CCCCN)C(=O)N[C@@H](CCC(=O)O)C(=O)N[C@@H](CC(C)C)C(=O)N[C@H](C(=O)N[C@@H](C)C(=O)N[C@@H](CCC(=O)O)C(=O)O)[C@@H](C)O [WE14] (H-WSRMDQLAKELTAE-OH) | solubilized directly in sterile water |  |  |  | 
